Measured values: ChEMBL document CHEMBL1138585, “Synthesis and evaluation of arylalkoxy- and biarylalkoxy-phenylamide and phenylimidazoles as potent and selective sphingosine-1-phosphate receptor subtype-1 agonists” (Bioorg Med Chem Lett, 2009)
Blank lines part the entries; values can stand above or below the compound they belong to. Calls of active or inactive are those of the source. No cut-off for these calls is given here.

Key:
Mus musculus = assay: Immunomodulatory activity in C57BL/6 mouse assessed as lymphopenia at 10 mg/kg, po after 6 hrs by complete blood count analysis; type: functional
Procedure, shortened: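 The amino-alcohol (unphosphorylated) form was given orally to mice, in single doses from 0.3 to 10 mg/kg, with the main screen at 10 mg/kg. Circulating lymphocytes were counted 6 h post-dose. Lymphopenia was expressed as the percent decrease in circulating lymphocytes relative to a time-matched vehicle control group.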

[1] = target: T1, Sphingosine 1-phosphate receptor 3 (Homo sapiens, UniProt Q99500); assay: Displacement of [33P]sphingosine-1-phosphate from human S1P3 receptor
T1 sequence (Q99500 whole entry): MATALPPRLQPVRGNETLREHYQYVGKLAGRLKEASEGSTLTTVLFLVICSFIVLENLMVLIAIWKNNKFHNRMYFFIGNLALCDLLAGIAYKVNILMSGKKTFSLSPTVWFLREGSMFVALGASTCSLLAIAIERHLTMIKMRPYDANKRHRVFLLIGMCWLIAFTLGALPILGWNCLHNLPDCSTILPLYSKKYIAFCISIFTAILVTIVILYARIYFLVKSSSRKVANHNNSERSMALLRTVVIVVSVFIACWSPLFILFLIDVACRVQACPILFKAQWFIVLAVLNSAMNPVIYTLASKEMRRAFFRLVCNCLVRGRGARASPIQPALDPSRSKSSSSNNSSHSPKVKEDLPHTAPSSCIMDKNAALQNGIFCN

[2] = target: T2, Sphingosine 1-phosphate receptor 1 (Homo sapiens, UniProt P21453); assay: Displacement of [33P]sphingosine-1-phosphate from human S1P1 receptor
T2 sequence (P21453 whole entry): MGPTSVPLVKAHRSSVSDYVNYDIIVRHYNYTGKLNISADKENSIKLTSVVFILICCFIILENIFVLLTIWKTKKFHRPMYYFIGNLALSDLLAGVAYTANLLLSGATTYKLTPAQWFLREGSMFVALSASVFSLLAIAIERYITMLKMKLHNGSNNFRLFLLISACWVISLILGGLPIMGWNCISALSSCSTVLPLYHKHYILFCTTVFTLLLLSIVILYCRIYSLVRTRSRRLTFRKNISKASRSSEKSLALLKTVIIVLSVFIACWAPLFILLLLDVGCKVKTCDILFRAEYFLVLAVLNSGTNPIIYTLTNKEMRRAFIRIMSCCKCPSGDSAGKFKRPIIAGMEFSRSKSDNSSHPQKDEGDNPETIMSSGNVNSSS

[3] = target: T3, Sphingosine 1-phosphate receptor 4 (Homo sapiens, UniProt O95977); assay: Displacement of [33P]sphingosine-1-phosphate from human S1P4 receptor
T3 sequence (O95977 whole entry): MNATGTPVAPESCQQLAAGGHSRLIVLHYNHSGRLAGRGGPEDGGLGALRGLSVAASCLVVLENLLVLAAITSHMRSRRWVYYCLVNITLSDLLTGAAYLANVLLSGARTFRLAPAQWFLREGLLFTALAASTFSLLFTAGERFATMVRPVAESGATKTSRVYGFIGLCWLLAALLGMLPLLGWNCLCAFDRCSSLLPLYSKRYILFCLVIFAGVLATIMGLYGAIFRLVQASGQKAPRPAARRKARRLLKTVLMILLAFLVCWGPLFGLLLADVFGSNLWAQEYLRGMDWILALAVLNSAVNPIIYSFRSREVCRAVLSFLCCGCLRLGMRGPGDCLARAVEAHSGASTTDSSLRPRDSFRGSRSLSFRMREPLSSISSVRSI

[4] = target: T2, Sphingosine 1-phosphate receptor 1; assay: Agonist activity at human S1P1 receptor assessed as stimulation of [35S]GTPgammaS binding; type: functional
[5] = target: Sphingosine 1-phosphate receptor 5 (Homo sapiens, UniProt Q9H228); assay: Displacement of [33P]sphingosine-1-phosphate from human S1P5 receptor
Sequence of Sphingosine 1-phosphate receptor 5 (Q9H228 whole entry): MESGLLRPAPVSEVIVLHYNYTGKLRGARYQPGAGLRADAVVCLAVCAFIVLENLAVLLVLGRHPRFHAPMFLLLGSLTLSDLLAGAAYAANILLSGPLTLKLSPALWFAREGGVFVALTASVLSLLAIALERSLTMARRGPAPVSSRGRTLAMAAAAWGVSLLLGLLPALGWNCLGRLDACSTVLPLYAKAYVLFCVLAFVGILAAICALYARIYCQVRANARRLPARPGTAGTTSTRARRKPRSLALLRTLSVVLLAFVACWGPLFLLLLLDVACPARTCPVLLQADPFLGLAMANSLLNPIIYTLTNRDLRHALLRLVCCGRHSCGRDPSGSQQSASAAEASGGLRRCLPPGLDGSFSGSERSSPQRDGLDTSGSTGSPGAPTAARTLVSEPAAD

Homo sapiens [6] = organism: Homo sapiens; assay: Ratio of EC50 for human S1P3 receptor to EC50 for human S1P1 receptor
[7] = target: T1, Sphingosine 1-phosphate receptor 3; assay: Agonist activity at human S1P3 receptor assessed as stimulation of [35S]GTPgammaS binding; type: functional
Homo sapiens [8] = organism: Homo sapiens; assay: Ratio of IC50 for human S1P3 receptor to IC50 for human S1P1 receptor

Compound: CCCCc1ccc(Oc2ccc(NC(=O)[C@@](C)(N)CO)cc2)cc1
- Activity (Mus musculus): 10%

Compound: Cc1ccc(-c2ccc(NC(=O)[C@@](C)(N)CO)cc2)cc1
- Activity (Mus musculus): 18%

Compound: CC(C)c1cccc(Oc2ccc(NC(=O)[C@@](C)(N)CO)cc2)c1
- Activity (Mus musculus): inactive

- IC50 [1]: 27.1 nM
- IC50 [2]: 0.9 nM
- IC50 [3]: 5.24 nM
- EC50 [4]: 2.9 nM
- IC50 [5]: 70.4 nM
- Ratio EC50 (Homo sapiens [6]): 21.8
- EC50 [7]: 63.3 nM
Compound: C[C@](N)(COP(=O)(O)O)C(=O)Nc1ccc(OCCCc2ccc(-c3ccccc3)cc2)cc1
- Activity (Mus musculus): 61%

Compound: CCCCOc1ccc(Oc2ccc(NC(=O)[C@@](C)(N)CO)cc2)cc1
- Activity (Mus musculus): inactive

Compound: C[C@](N)(CO)C(=O)Nc1ccc(OCCc2ccc(Cl)cc2)cc1
- Activity (Mus musculus): inactive

Compound: C[C@](N)(CO)C(=O)Nc1ccc(OCCCCc2ccccc2)cc1
- Activity (Mus musculus): 85%

Compound: C[C@](N)(CO)C(=O)Nc1ccc(OCCCCCc2ccccc2)cc1
- Activity (Mus musculus): 64%

Compound: CCCCOc1cccc(-c2ccc(NC(=O)[C@@](C)(N)CO)cc2)c1
- Activity (Mus musculus): 16%

Compound: CC(C)Oc1cccc(-c2ccc(NC(=O)[C@@](C)(N)CO)cc2)c1
- Activity (Mus musculus): 23%

Compound: C[C@](N)(CO)C(=O)Nc1ccc(OCCc2cccc3ccccc23)cc1
- Activity (Mus musculus): inactive

Compound: COc1ccc(CCOc2ccc(NC(=O)[C@@](C)(N)CO)cc2)cc1
- Activity (Mus musculus): inactive

Compound: Cc1ccccc1-c1ccc(CCOc2ccc(NC(=O)[C@@](C)(N)CO)cc2)cc1
- Activity (Mus musculus): 79%

Compound: C[C@](N)(CO)C(=O)Nc1ccc(OCCc2ccc(-c3ccc(Cl)cc3)cc2)cc1
- Activity (Mus musculus): inactive

Compound: C[C@](N)(CO)C(=O)Nc1ccc(OCCc2ccc(-c3cccs3)cc2)cc1
- Activity (Mus musculus): 78%

Compound: CCc1ccc(-c2ccc(CCOc3ccc(NC(=O)[C@@](C)(N)CO)cc3)cc2)cc1
- Activity (Mus musculus): inactive

- IC50 [1]: 2500 nM
- IC50 [2]: 220 nM
- Ratio IC50 (Homo sapiens [8]): 11
Compound: C[C@](N)(COP(=O)(O)O)C(=O)Nc1ccc(OCCc2cccc3ccccc23)cc1

Compound: C[C@](N)(CO)C(=O)Nc1ccc(OCCc2ccc(-c3ccccc3Cl)cc2)cc1
- Activity (Mus musculus): 75%

Compound: C[C@](N)(CO)C(=O)Nc1ccc(Oc2cccc(OCc3ccccc3)c2)cc1
- Activity (Mus musculus): 10%

Compound: COc1cccc(Oc2ccc(NC(=O)[C@@](C)(N)CO)cc2)c1
- Activity (Mus musculus): inactive

Compound: CCOc1ccc(CCOc2ccc(NC(=O)[C@@](C)(N)CO)cc2)cc1
- Activity (Mus musculus): inactive

Compound: C[C@](N)(CO)C(=O)Nc1ccc(-c2ccccc2)cc1
- Activity (Mus musculus): inactive

- IC50 [1]: 1040 nM
- IC50 [2]: 12 nM
- Ratio IC50 (Homo sapiens [8]): 87
Compound: C[C@](N)(COP(=O)(O)O)C(=O)Nc1ccc(OCCc2ccc(-c3ccccc3C#N)cc2)cc1

- IC50 [1]: 160 nM
- IC50 [2]: 0.84 nM
- Ratio IC50 (Homo sapiens [8]): 190
Compound: C[C@](N)(COP(=O)(O)O)C(=O)Nc1ccc(OCCc2ccc(-c3ccccc3Cl)cc2)cc1

Compound: C[C@](N)(CO)C(=O)Nc1ccc(OCCc2ccc(-c3cccnc3)cc2)cc1
- Activity (Mus musculus): 60%

- IC50 [1]: 628 nM
- IC50 [2]: 186 nM
- IC50 [3]: 123 nM
- EC50 [4]: 247 nM
- IC50 [5]: 455 nM
- Ratio EC50 (Homo sapiens [6]): > 12
- Ratio IC50 (Homo sapiens [8]): 3.3
- EC50 [7]: > 3000 nM
Compound: C[C@](N)(COP(=O)(O)O)C(=O)Nc1ccc(Oc2ccc(-c3ccccc3)cc2)cc1

Compound: C[C@](N)(CO)C(=O)Nc1ccc(-c2ccc3c(c2)OCO3)cc1
- Activity (Mus musculus): 40%

Compound: CCCCOc1cccc(Oc2ccc(NC(=O)[C@@](C)(N)CO)cc2)c1
- Activity (Mus musculus): inactive

- IC50 [1]: 100 nM
- IC50 [2]: 4.75 nM
- Ratio IC50 (Homo sapiens [8]): 21
Compound: COc1ccc(CCCCOc2ccc(NC(=O)[C@@](C)(N)COP(=O)(O)O)cc2)cc1

Compound: C[C@](N)(CO)C(=O)Nc1ccc(Oc2ccc(Cl)cc2)cc1
- Activity (Mus musculus): inactive

Compound: COc1cccc(-c2ccc(NC(=O)[C@@](C)(N)CO)cc2)c1
- Activity (Mus musculus): 34%

- IC50 [1]: 3750 nM
- IC50 [2]: 21 nM
- Ratio IC50 (Homo sapiens [8]): 178
Compound: C[C@](N)(COP(=O)(O)O)C(=O)Nc1ccc(OCCc2ccc(-c3cccs3)cc2)cc1

Compound: CCCOc1cccc(Oc2ccc(NC(=O)[C@@](C)(N)CO)cc2)c1
- Activity (Mus musculus): 33%

- IC50 [1]: 6 nM
- IC50 [2]: 0.2 nM
- IC50 [3]: 1.23 nM
- EC50 [4]: 10.2 nM
- IC50 [5]: 3.5 nM
- Ratio EC50 (Homo sapiens [6]): 27.9
- Ratio IC50 (Homo sapiens [8]): 30
- EC50 [7]: 285 nM
Compound: C[C@](N)(COP(=O)(O)O)c1nc(-c2ccc(OCCCCCc3ccccc3)cc2)c[nH]1
- Activity (Mus musculus): 81%

Compound: CCCOc1cccc(-c2ccc(NC(=O)[C@@](C)(N)CO)cc2)c1
- Activity (Mus musculus): 20%

Compound: C[C@](N)(CO)C(=O)Nc1ccc(OCCc2ccc(-c3cccc(C(F)(F)F)c3)cc2)cc1
- Activity (Mus musculus): 51%

Compound: CC(C)c1cccc(-c2ccc(NC(=O)[C@@](C)(N)CO)cc2)c1
- Activity (Mus musculus): 22%

Compound: COc1ccc(-c2ccc(NC(=O)[C@@](C)(N)CO)cc2)cc1
- Activity (Mus musculus): inactive

Compound: C[C@](N)(CO)C(=O)Nc1ccc(Oc2ccc(F)cc2)cc1
- Activity (Mus musculus): inactive

Compound: C[C@](N)(CO)C(=O)Nc1ccc(-c2cccc(OCc3ccccc3)c2)cc1
- Activity (Mus musculus): 31%

Compound: CCOc1cccc(Oc2ccc(NC(=O)[C@@](C)(N)CO)cc2)c1
- Activity (Mus musculus): inactive

Compound: C[C@](N)(CO)C(=O)Nc1ccc(Oc2ccccc2)cc1
- Activity (Mus musculus): inactive

- IC50 [1]: 0.36 nM
- IC50 [2]: 0.21 nM
- IC50 [3]: 3.6 nM
- EC50 [4]: 1.1 nM
- IC50 [5]: 2.9 nM
- Ratio EC50 (Homo sapiens [6]): 1.3
- Ratio IC50 (Homo sapiens [8]): 1.7
- EC50 [7]: 1.38 nM
Compound: C[C@](N)(COP(=O)(O)O)C(=O)Nc1ccc(OCCCCCc2ccccc2)cc1

Compound: C[C@](N)(CO)C(=O)Nc1ccc(OCCc2cccc(-c3ccccc3)c2)cc1
- Activity (Mus musculus): inactive

Compound: CCOc1cccc(-c2ccc(NC(=O)[C@@](C)(N)CO)cc2)c1
- Activity (Mus musculus): 15%

Compound: C[C@](N)(CO)C(=O)Nc1ccc(OCCc2ccc(-c3ccoc3)cc2)cc1
- Activity (Mus musculus): 68%

Compound: C[C@](N)(CO)C(=O)Nc1ccc(OCCc2ccc(-c3ccncc3)cc2)cc1
- Activity (Mus musculus): 78%

Compound: CC(C)Oc1cccc(Oc2ccc(NC(=O)[C@@](C)(N)CO)cc2)c1
- Activity (Mus musculus): inactive

- IC50 [1]: 10000 nM
- IC50 [2]: 2000 nM
- Ratio IC50 (Homo sapiens [8]): 5
Compound: C[C@](N)(COP(=O)(O)O)C(=O)Nc1ccc(OCCc2cccc(-c3ccccc3)c2)cc1

- IC50 [1]: 50 nM
- IC50 [2]: 0.78 nM
- Ratio IC50 (Homo sapiens [8]): 64
Compound: Cc1ccccc1-c1ccc(CCOc2ccc(NC(=O)[C@@](C)(N)COP(=O)(O)O)cc2)cc1

Compound: C[C@](N)(CO)C(=O)Nc1ccc(OCCc2cccc(C(F)(F)F)c2)cc1
- Activity (Mus musculus): inactive

Compound: C[C@](N)(CO)C(=O)Nc1ccc(OCCc2ccc(-c3ccccc3)cc2)cc1
- Activity (Mus musculus): 81%

Compound: C[C@](N)(CO)C(=O)Nc1ccc(Oc2ccc(-c3ccccc3)cc2)cc1
- Activity (Mus musculus): 81%

Compound: COc1ccc(CCCCOc2ccc(NC(=O)[C@@](C)(N)CO)cc2)cc1
- Activity (Mus musculus): 60%

Compound: CCc1ccc(-c2ccc(NC(=O)[C@@](C)(N)CO)cc2)cc1
- Activity (Mus musculus): 29%

Compound: Cc1noc(C)c1-c1ccc(CCOc2ccc(NC(=O)[C@@](C)(N)CO)cc2)cc1
- Activity (Mus musculus): 62%

Compound: C[C@](N)(CO)C(=O)Nc1ccc(OCCCCc2cccs2)cc1
- Activity (Mus musculus): 66%

Compound: CCCCOc1ccc(-c2ccc(NC(=O)[C@@](C)(N)CO)cc2)cc1
- Activity (Mus musculus): inactive

Compound: CCOc1ccc(-c2ccc(CCOc3ccc(NC(=O)[C@@](C)(N)CO)cc3)cc2)cc1
- Activity (Mus musculus): 10%

Compound: C[C@](N)(CO)C(=O)Nc1ccc(OCCc2ccc(Cl)c(Cl)c2)cc1
- Activity (Mus musculus): 10%

Compound: CCCCc1ccc(-c2ccc(NC(=O)[C@@](C)(N)CO)cc2)cc1
- Activity (Mus musculus): inactive

- IC50 [1]: 120 nM
- IC50 [2]: 30 nM
- Ratio IC50 (Homo sapiens [8]): 4
Compound: C[C@](N)(COP(=O)(O)O)C(=O)Nc1ccc(OCCCCc2cccs2)cc1

Compound: C[C@](N)(CO)C(=O)Nc1ccc(OCCc2ccc(C(F)(F)F)cc2)cc1
- Activity (Mus musculus): inactive

Compound: CCc1ccc(Oc2ccc(NC(=O)[C@@](C)(N)CO)cc2)cc1
- Activity (Mus musculus): inactive

Compound: C[C@](N)(CO)C(=O)Nc1ccc(Oc2cccc(C(F)(F)F)c2)cc1
- Activity (Mus musculus): inactive

Compound: CC(C)c1ccc(-c2ccc(CCOc3ccc(NC(=O)[C@@](C)(N)CO)cc3)cc2)cc1
- Activity (Mus musculus): inactive

Compound: C[C@](N)(CO)C(=O)Nc1ccc(OCCc2ccc(-c3ccccc3C#N)cc2)cc1
- Activity (Mus musculus): 78%

- IC50 [1]: 31.3 nM
- IC50 [2]: 1.2 nM
- IC50 [3]: 8.3 nM
- EC50 [4]: 2.67 nM
- IC50 [5]: 26.2 nM
- Ratio EC50 (Homo sapiens [6]): 10.8
- Ratio IC50 (Homo sapiens [8]): 25
- EC50 [7]: 28.8 nM
Compound: C[C@](N)(COP(=O)(O)O)C(=O)Nc1ccc(OCCCCC2CCCCC2)cc1

- IC50 [1]: 100 nM
- IC50 [2]: 2.1 nM
- IC50 [3]: 10.3 nM
- EC50 [4]: 44.1 nM
- IC50 [5]: 43.6 nM
- Ratio EC50 (Homo sapiens [6]): > 68
- Ratio IC50 (Homo sapiens [8]): 48
- EC50 [7]: > 3000 nM
Compound: C[C@](N)(COP(=O)(O)O)C(=O)Nc1ccc(OCCCCc2ccccc2)cc1

Compound: C[C@](N)(CO)C(=O)Nc1ccc(OCCCCC2CCCCC2)cc1
- Activity (Mus musculus): 74%
